Laboratory results: ChEMBL document CHEMBL1811814, “Synthesis and evaluation of indole, pyrazole, chromone and pyrimidine based conjugates for tumor growth inhibitory activities--development of highly efficacious cytotoxic agents” (Eur J Med Chem, 2010)

Legend:
Format in all cases: functional
[1] = test system: U-251; assay: Growth inhibition of human U251 cells
[2] = test system: A498; assay: Growth inhibition of human A498 cells assessed tumor cell growth at 10^-5 M; set-up: scale not given: the % may be the effect or the level left
Procedure, shortened: (§1)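 NCI 60-human-tumor-cell-line panel screen. Each compound was tested at a single concentration of 10^-5 M, and percent growth of tumor cells was recorded for each cell line. Growth inhibition was expressed from these percent-growth values.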

[3] = test system: SR; assay: Growth inhibition of human SR cells
[4] = test system: OVCAR-4; assay: Growth inhibition of human OVCAR4 cells assessed tumor cell growth at 10^-5 M; set-up: scale not given: the % may be the effect or the level left; procedure, shortened: as §1
[5] = test system: HCC 2998; assay: Growth inhibition of human HCC2998 cells
[6] = test system: MDA-MB-231; assay: Growth inhibition of human MDA-MB-231 cells assessed tumor cell growth at 10^-5 M; set-up: scale not given: the % may be the effect or the level left; procedure, shortened: as §1
[7] = test system: Malme-3M; assay: Growth inhibition of human MALME-3M cells
[8] = test system: MOLT-4; assay: Growth inhibition of human MOLT4 cells assessed tumor cell growth at 10^-5 M; set-up: scale not given: the % may be the effect or the level left; procedure, shortened: as §1
[9] = test system: IGROV-1; assay: Growth inhibition of human IGROV1 cells
Procedure, shortened: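 Follow-up panel testing at five concentrations (10^-4, 10^-5, 10^-6, 10^-7 and 10^-8 M) across the 60 human tumor cell lines. GI50 was obtained for each line from the concentration-response data, with the panel average GI50 also reported.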

[10] = test system: OVCAR-5; assay: Growth inhibition of human OVCAR5 cells assessed tumor cell growth at 10^-5 M; set-up: scale not given: the % may be the effect or the level left; procedure, shortened: as §1
[11] = test system: DU-145; assay: Growth inhibition of human DU145 cells assessed tumor cell growth at 10^-5 M; set-up: scale not given: the % may be the effect or the level left; procedure, shortened: as §1
[12] = test system: UACC-62; assay: Growth inhibition of human UACC62 cells assessed tumor cell growth at 10^-5 M; set-up: scale not given: the % may be the effect or the level left
Procedure, shortened: (§2)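 Single-dose screen at 10^-5 M across the 60 human tumor cell line panel, run to NCI standards. The value is the percent growth of each cell line in the presence of compound. Compounds active at this dose moved on to five-concentration testing (10^-4 to 10^-8 M).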

[13] = test system: M14; assay: Growth inhibition of human M14 cells assessed tumor cell growth at 10^-5 M; set-up: scale not given: the % may be the effect or the level left; procedure, shortened: as §1
[14] = test system: OVCAR-5; assay: Growth inhibition of human OVCAR5 cells
[15] = test system: HCT-116; assay: Growth inhibition of human HCT116 cells
[16] = test system: K562; assay: Growth inhibition of human K562 cells
[17] = test system: SF-268; assay: Growth inhibition of human SF268 cells
[18] = test system: OVCAR-3; assay: Growth inhibition of human OVCAR3 cells assessed tumor cell growth at 10^-5 M; set-up: scale not given: the % may be the effect or the level left; procedure, shortened: as §1
[19] = test system: LOX IMVI; assay: Growth inhibition of human LOXIMVI cells
[20] = test system: 786-0; assay: Growth inhibition of human 786-0 cells
[21] = test system: SK-OV-3; assay: Growth inhibition of human SKOV3 cells assessed tumor cell growth at 10^-5 M; set-up: scale not given: the % may be the effect or the level left; procedure, shortened: as §1
[22] = test system: HOP-92; assay: Growth inhibition of human HOP92 cells
[23] = test system: KM12; assay: Growth inhibition of human KM12 cells assessed tumor cell growth at 10^-5 M; set-up: scale not given: the % may be the effect or the level left; procedure, shortened: as §1
[24] = test system: SK-MEL-2; assay: Growth inhibition of human SK-MEL-2 cells
[25] = test system: OVCAR-3; assay: Growth inhibition of human OVCAR3 cells
[26] = test system: SR; assay: Growth inhibition of human SR cells assessed tumor cell growth at 10^-5 M; set-up: scale not given: the % may be the effect or the level left; procedure, shortened: as §2
[27] = test system: NCI-H322M; assay: Growth inhibition of human NCI-H322M cells assessed tumor cell growth at 10^-5 M; set-up: scale not given: the % may be the effect or the level left; procedure, shortened: as §1
[28] = test system: HT-29; assay: Growth inhibition of human HT-29 cells assessed tumor cell growth at 10^-5 M; set-up: scale not given: the % may be the effect or the level left; procedure, shortened: as §1
[29] = test system: SW-620; assay: Growth inhibition of human SW620 cells assessed tumor cell growth at 10^-5 M; set-up: scale not given: the % may be the effect or the level left; procedure, shortened: as §2
[30] = test system: A549; assay: Growth inhibition of human A549 cells
[31] = test system: TK-10; assay: Growth inhibition of human TK10 cells
[32] = test system: MCF7; assay: Growth inhibition of human MCF7 cells assessed tumor cell growth at 10^-5 M; set-up: scale not given: the % may be the effect or the level left; procedure, shortened: as §1
[33] = test system: HCT-116; assay: Growth inhibition of human HCT116 cells assessed tumor cell growth at 10^-5 M; set-up: scale not given: the % may be the effect or the level left; procedure, shortened: as §1
[34] = test system: Malme-3M; assay: Growth inhibition of human MALME-3M cells assessed tumor cell growth at 10^-5 M; set-up: scale not given: the % may be the effect or the level left; procedure, shortened: as §1
[35] = test system: SN12C; assay: Growth inhibition of human SN12C cells
[36] = test system: NCI/ADR-RES; assay: Growth inhibition of human NCI/ADR-RES cells
[37] = test system: BT-549; assay: Growth inhibition of human BT549 cells assessed tumor cell growth at 10^-5 M; set-up: scale not given: the % may be the effect or the level left; procedure, shortened: as §1
[38] = test system: SF-295; assay: Growth inhibition of human SF295 cells assessed tumor cell growth at 10^-5 M; set-up: scale not given: the % may be the effect or the level left; procedure, shortened: as §1
[39] = Growth inhibition of human […] cells assessed tumor cell growth at 10^-5 M; set-up: scale not given: the % may be the effect or the level left; procedure, shortened: as §1
[40] = test system: HL-60(TB); assay: Growth inhibition of human HL-60(TB) cells
[41] = test system: HCT-15; assay: Growth inhibition of human HCT15 cells
[42] = test system: U-251; assay: Growth inhibition of human U251 cells assessed tumor cell growth at 10^-5 M; set-up: scale not given: the % may be the effect or the level left; procedure, shortened: as §2
[43] = test system: UACC-62; assay: Growth inhibition of human UACC62 cells
[44] = test system: PC-3; assay: Growth inhibition of human PC3 cells assessed tumor cell growth at 10^-5 M; set-up: scale not given: the % may be the effect or the level left; procedure, shortened: as §1
[45] = test system: SNB-19; assay: Growth inhibition of human SNB19 cells assessed tumor cell growth at 10^-5 M; set-up: scale not given: the % may be the effect or the level left; procedure, shortened: as §2
[46] = test system: MDA-MB-435; assay: Growth inhibition of human MDA-MB-435 cells
[47] = test system: SK-MEL-5; assay: Growth inhibition of human SK-MEL-5 cells
[48] = test system: NCI-H23; assay: Growth inhibition of human NCI-H23 cells
[49] = test system: SK-OV-3; assay: Growth inhibition of human SKOV3 cells
[50] = Growth inhibition of human Hs 578T cells
[51] = read-out: LC50 (the source's name)

SMILES: O=C1/C(=C\c2coc3ccccc3c2=O)c2ccccc2N1c1c(Cl)cccc1Cl
- GI50 [1]: 1.4 µM
- CC50 [1, 51]: > 100 µM
- Activity [2]: 12.65%
- GI50 [3]: 1.4 µM
- CC50 [3, 51]: > 100 µM
- Activity [4]: 49.54%
- GI50 [5]: 4.2 µM
- CC50 [5, 51]: > 100 µM
- Activity [6]: 60.45%
- GI50 [7]: 2.4 µM
- CC50 [7, 51]: > 100 µM
- Activity [8]: 19.03%
- GI50 [9]: 1.6 µM
- CC50 [9, 51]: 97.9 µM
- Activity [10]: 101.76%
- Activity [11]: 24.59%
- Activity [12]: 36.62%
- Activity [13]: 43.38%
- GI50 [14]: 20.8 µM
- CC50 [14, 51]: > 100 µM
- GI50 [15]: 1.9 µM
- CC50 [15, 51]: > 100 µM
- GI50 [16]: 2 µM
- CC50 [16, 51]: > 100 µM
- GI50 [17]: 3.3 µM
- CC50 [17, 51]: > 100 µM
- Activity [18]: 16.79%
- GI50 [19]: 1.5 µM
- CC50 [19, 51]: 57.5 µM
- GI50 [20]: 3 µM
- CC50 [20, 51]: > 100 µM
- Activity [21]: 74.8%
- GI50 [22]: 4.7 µM
- CC50 [22, 51]: > 100 µM
- Activity [23]: 27.09%
- GI50 [24]: 2.7 µM
- CC50 [24, 51]: 61.6 µM
- GI50 [25]: 2.6 µM
- CC50 [25, 51]: > 100 µM
- Activity [26]: 19.47%
- Activity [27]: 73.67%
- Activity [28]: 47.62%
- Activity [29]: 35%
- GI50 [30]: 4.2 µM
- CC50 [30, 51]: > 100 µM
- GI50 [31]: 3.3 µM
- CC50 [31, 51]: > 100 µM
- Activity [32]: 31.61%
- Activity [33]: 35.61%
- Activity [34]: 83.75%
- GI50 [35]: 3.3 µM
- CC50 [35, 51]: > 100 µM
- GI50 [36]: 3.3 µM
- CC50 [36, 51]: > 100 µM
- Activity [37]: 41.11%
- Activity [38]: -12.01%
- Activity [39]: 10.21%
- GI50 [40]: 2 µM
- CC50 [40, 51]: > 100 µM
- GI50 [41]: 0.6 µM
- CC50 [41, 51]: > 100 µM
- Activity [42]: 36.04%
- GI50 [43]: 2.1 µM
- CC50 [43, 51]: > 100 µM
- Activity [44]: 31.81%
- Activity [45]: 62.58%
- GI50 [46]: 2.6 µM
- CC50 [46, 51]: > 100 µM
- GI50 [47]: 2.4 µM
- CC50 [47, 51]: > 100 µM
- GI50 [48]: 4.4 µM
- GI50 [49]: 35.4 µM
- CC50 [49, 51]: > 100 µM
- GI50 [50]: 9.1 µM
- CC50 [50, 51]: > 100 µM
